Results as given in ChEMBL document CHEMBL4330169, “Bioactive Diterpenoids from the Stems of Euphorbia royleana” (J Nat Prod, 2019).

System: BV-2
Assay: Anti-inflammatory activity in mouse BV2 cells assessed as reduction in LPS-induced nitric oxide production by Griess assay
Assay type: functional, cell-based
Summary of the method: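 NO release from LPS-stimulated BV-2 cells was measured by the Griess reaction, and IC50 values were derived. SMT (2-methyl-2-thiopseudourea, sulfate) served as the positive control. Data come from three experiments. The procedure otherwise follows a previously published method.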

Row | SMILES | IC50
1 | C/C=C(/C)C(=O)O[C@@H]1/C(C)=C/[C@@]23O[C@@]2(C[C@H](C)[C@@H]3O)C(=O)[C@H](C)[C@H](OC(C)=O)[C@@H]2[C@H]([C@@H]1OC)C2(C)C | > 50 µM
2 | CC(=O)O[C@H]1CCC(C)(C)[C@H]2CCC3=CC4=C(C)C(=O)O[C@@H]4C[C@H]3[C@]12C | 12 µM
3 | C/C=C(/C)C(=O)O[C@H]1C(C)=C[C@]23C(=O)[C@@H](C=C(C)[C@@H](O)[C@]12O)[C@H]1[C@@H](C[C@H]3C)[C@@]1(C)COC(=O)/C(C)=C/C | 28.6 µM
4 | CO[C@H]1[C@H]2[C@@H]([C@@H](OC(C)=O)[C@@H](C)C(=O)[C@@]34C[C@H](C)[C@H](OC(C)=O)[C@]3(/C=C(\C)[C@H]1O)O4)C2(C)C | > 50 µM
5 | CC(=O)O[C@@H]1[C@@H]2[C@H]([C@H](OC(=O)c3ccccc3)[C@H](OC(C)=O)/C(C)=C/[C@@]34O[C@@]3(C[C@H](C)[C@@H]4OC(C)=O)C(=O)[C@@H]1C)C2(C)C | > 50 µM
6 | CCC(C)C(=O)OC[C@]1(C)C(=O)CC[C@@]2(C)[C@@H]3CC[C@@H]4C[C@@]3(CC[C@@H]21)C[C@@]4(O)CO (stereo partly specified) | 32.6 µM
7 | CC1=C2C=C3CC[C@@H]4C(C)(C)CC[C@H](O)[C@@]4(C)[C@@H]3C[C@@H]2OC1=O | 38.4 µM
8 | CC1=C2C=C3CC[C@@H]4[C@@](C)(CO)CC[C@H](O)[C@@]4(C)[C@@H]3C[C@H]2OC1=O | > 50 µM
9 | C=C[C@@]1(C)C=C2CC[C@@H]3[C@@](C)(O)[C@H](O)CC[C@@]3(C)[C@@H]2C[C@@H]1O | > 50 µM
10 | CC1=C2[C@@H](O)C3=C(C[C@H]2OC1=O)[C@@]1(C)[C@H](CC3)C(C)(C)CC[C@@H]1O | > 50 µM
11 | C/C=C(/C)C(=O)O[C@H]1C(C)=C[C@]23C(=O)[C@@H](C=C(C)[C@@H](O)[C@]12O)[C@H]1[C@@H](C[C@H]3C)[C@@]1(C)COC(=O)c1ccccc1 | 14.5 µM
12 | C=C[C@@]1(C)C=C2CC[C@@H]3[C@@](C)(C=O)[C@H](O)CC[C@@]3(C)[C@@H]2C[C@@H]1O | 32.3 µM
13 | C=C1C[C@@]23CC[C@@H]4C(C)(C)C(=O)CC[C@@]4(C)[C@@H]2C[C@@H]1[C@@H](O)C3=O | > 50 µM
14 | CC(=O)O[C@H]1C2=C(C[C@H]3OC(=O)C(C)=C13)[C@@]1(C)[C@H](CC2)C(C)(C)CC[C@@H]1O | > 50 µM
15 | C/C=C(\C)C(=O)OC[C@]1(C)C(=O)CC[C@@]2(C)[C@@H]3CC[C@@H]4C[C@@]3(CC[C@@H]21)C[C@@]4(O)CO | 19.3 µM
16 | C=C1C[C@@]23CC[C@@H]4C(C)(C)[C@@H](O)CC[C@@]4(C)[C@@H]2C[C@@H]1[C@@H](O)C3=O | > 50 µM
17 | CC(=O)OC[C@]1(C)C(=O)CC[C@@]2(C)[C@@H]3C[C@@H]4CC[C@@]3(CC[C@@H]21)C[C@@]4(O)CO | > 50 µM
18 | C=C[C@]1(C)C=C2CC[C@H]3[C@](C)(C=O)[C@@H](O)CC[C@]3(C)[C@H]2CC1 [SANDARACOPIMARADIENOLAL] | > 50 µM
19 | C=C1C[C@@]23CC[C@@H]4C(C)(C)[C@H](O)CC[C@@]4(C)[C@@H]2C[C@@H]1[C@@H](O)C3=O | > 50 µM
20 | C[C@H]1C(=O)CC[C@]2(C)[C@@H]1CC[C@@]13CC[C@@H](C[C@H]12)[C@](O)(CO)C3 | > 50 µM
21 | CSC(=N)N | 3.7 µM
